The labels stand for the following.
B1: tRNA (parent)
chain: GUUCCGUUGGCGUAAUGGUAACGCGUCUCCCUCCUAAGGAGAAGACUGCGGGUUCGAGUCCCGUACGGAACG

This sample holds only a part of the variants without activity. A value given as a limit tells only on which side of the number the result lay.

In the data set the parent is B1. As to the kind of experiment: yeast fitness relative to wild type (ratio to wild type); higher = fitter; tRNA-Arg(CCU), competitive growth, 37 C, YPD. In short, it runs like this:
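The tRNA-Arg(CCU) gene variants were made by chemical synthesis with a 3% per-site mutation rate at 69 sites and inserted at the native genomic locus of Saccharomyces cerevisiae. After pooling, the strains were competed in YPD at 37°C for 24 hours in six parallel replicates. Gene amplicons from the start population and each end population were read by 100-nucleotide paired-end sequencing, and Darwinian fitness relative to wild type was taken from genotype frequency changes. Genotypes needed ≥ 100 starting reads, and estimates < 0.5 were set to 0.5.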
On to C5A A21C A43U C46G G50U C61G, for which the yeast fitness was no more than 0.5.
The value for C5A C22U G39A A69U was no more than 0.5.
For the variant C5A C24G U26A C29G A43U, the yeast fitness is no more than 0.5.
For C5A C62U A69C the value was 0.738; for C5A A40G A65G, 0.605; for C5A G12A G18A A69C, no more than 0.5.
The value for C5A G18A C61G U64C was no more than 0.5; that for C5A C34G A43C was no more than 0.5.
The value for C5A C33G C34A A40C was 0.567; that for C5A C31G G51A was 0.577.
Turning to C5A G18C G67C, the yeast fitness is 0.561.
The value for C5A G25A U28C C31U A40C A42G A69C was no more than 0.5; that for C5A G12A C29A G68C was 0.689.
On to C5A C11G A57G, for which the yeast fitness was no more than 0.5.
In the case of C5A C11G C29U A36U G50C U54G, the yeast fitness was no more than 0.5.
The value for C5A G25C C30U was 0.576.
As for C5A G12A U35A A42G A65U, the yeast fitness was no more than 0.5.
With C5A G17C C27U A57C, the yeast fitness was no more than 0.5.
Turning to C5A G17C A57C A70U, the yeast fitness was no more than 0.5.
Take C5A A45U A69U: the yeast fitness came out at 0.801.
Take C5A C24U C62A A69C: the yeast fitness was no more than 0.5.
For C5A A57U C61G the value was no more than 0.5.
C5A C34U A40G: the yeast fitness was determined as 0.727.
For C5A C30A C31G A37U C55U A57C C61A the value was 0.55; for C5A G12A C60G, no more than 0.5; for C5A C24U C29U C30A A37C A65C, 0.549.
Turning to C5A C31G A37G U59A A70C, the yeast fitness is no more than 0.5.
Take C5A G17A A42G U64A: the yeast fitness was 0.606.
The value for C5A G12A was 0.788; that for C5A C30A A36U G41C G51C was 0.65; that for C5A C29G A36U A43G was no more than 0.5.
As for C5A C11G A37U C49A, the yeast fitness came to 0.515.
As for C5A C31U U35C A69U, the yeast fitness came to 0.539.
As for C5A G38A C62U, the yeast fitness is 0.639.
For C5A A21U C24U C27G the value was no more than 0.5; for C5A C22G C29A A43U, 0.574.
In the case of C5A G17C C46G C55U, the yeast fitness is no more than 0.5.
For C5A A36C C46G the value was 0.532; for C5A C24G U26A C29G U32A C49U, no more than 0.5.
In the case of C5A C22U C29U A42U, the yeast fitness is no more than 0.5.
The value for C5A C33G A40G was 0.521.
Regarding C5A A21G C31G G56C U59A C60G C62G A70C, the yeast fitness is no more than 0.5.
As for C5A C24U, the yeast fitness is 0.71.
On to C5A C24G, for which the yeast fitness was 0.621.
The value for C5A A21C C34G C60G A70G was no more than 0.5; that for C5A A37U A57G G63C was 0.733; that for C5A A43C A65U was no more than 0.5.
In the case of C5A A43G C55U C66G, the yeast fitness is no more than 0.5.
For C5A G23A C46U G50C C61A A70C the value was no more than 0.5; for C5A G17C A57U, no more than 0.5; for C5A A65C A70C, 0.675.
For C5A C27U the value was 0.815; for C5A G9C U47G G68U, no more than 0.5.
The value for C5A G17A G18A G25A C55A was 0.552; that for C5A C22U G51C was no more than 0.5.
For the variant C5A C22U G39A C61U, the yeast fitness was determined as 0.503.
Turning to C5A C11G G38C G58C, the yeast fitness is no more than 0.5.
For the variant C5A G10C G12A G23A U64A, the yeast fitness was no more than 0.5.
The value for C5A C60U C66U was no more than 0.5; that for C5A G23A C24U was 0.561.
For C5A C22U C27G C30G A45U C62A the value was no more than 0.5; for C5A C22G U26A A57C G67A A69U, no more than 0.5.
The value for C5A C46A G56C A70G was no more than 0.5.
As for C5A G12A A45G G67A, the yeast fitness was no more than 0.5.
Turning to C5A G10C A43G G58C C66G, the yeast fitness is no more than 0.5.
For C5A C22G C29G C31G, the yeast fitness turned out to be 0.627.
For C5A C29U A36U C66U G67A the value was no more than 0.5; for C5A C31U U35C G50A, 0.565.
The value for C5A C11G C33A G38A was 0.552; that for C5A C34A A40U A43G C62U was no more than 0.5; that for C5A C22G C29G C31G C61A was 0.529.
For C5A A69G the value was 0.908.
As to C5A C34G, the yeast fitness was 0.589.
For C5A C34A, the yeast fitness was determined as 0.606.
For C5A C11A G17C A43U U59A the value was no more than 0.5; for C5A G12A C33G A57U, no more than 0.5; for C5A A42U G67A, no more than 0.5.
For C5A C31U G51C the value was 0.807; for C5A G17A C24U A36C, 0.538.
For C5A G9C C27A C30U A65G the value was no more than 0.5; for C5A C11A U59A C60G, no more than 0.5.
Take C5A C33G A65U: the yeast fitness was no more than 0.5.
In the case of C5A G6C C11G C22U C46U G56A, the yeast fitness was no more than 0.5.
For C5A G10C G17A A40U U64C the value was 0.582; for C5A C29A A57G, no more than 0.5; for C5A A70C, 0.982.
For C5A A70U, the yeast fitness is 0.822.
Regarding C5A C27U G39A A40G, the yeast fitness stood at 0.577.
The value for C5A C34G U53A was no more than 0.5; that for C5A C22G C24G C31U A43U G48A was 0.544.
Regarding C5A A37U C49U, the yeast fitness was no more than 0.5.
For C5A G39A C49U G67A the value was no more than 0.5; for C5A C24G C62A, no more than 0.5; for C5A C22U C31G C60A, no more than 0.5.
Regarding C5A A37C C49A, the yeast fitness was no more than 0.5.
The value for C5A G18C was 0.569; that for C5A G10C U26C was 0.518.
The value for C5A C31A C46G was no more than 0.5; that for C5A C30A A57G was 0.565.
C5A C33U C61U: the yeast fitness is no more than 0.5.
For C5A G17A A42G G56A the value was no more than 0.5.
As to C5A C24U C29U C33U C34G A42U G58A, the yeast fitness was no more than 0.5.
The value for C5A A40C G41A C46U G52C was no more than 0.5; that for C5A C24U G25C C30G was no more than 0.5; that for C5A C11U C30A A57G was no more than 0.5.
For C5A C22G C27G A36U A40C the value was no more than 0.5.
The value for C5A G12A U35A A42G A65C C66A was 0.6.
As for C5A A21G C31A, the yeast fitness was found to be 0.642.
For the variant C5A G6A U7A A43U G44A C46A G63A G68C A69G, the yeast fitness is 0.532.
For C5A C24G C29G A40C the value was no more than 0.5; for C5A C24A U26G A43C A69U, no more than 0.5.
On to C5A C24U A36C C66U, for which the yeast fitness was no more than 0.5.
For the variant C5A C33A A65U, the yeast fitness was no more than 0.5.
Take C5A A45G: the yeast fitness stood at 0.937.
For C5A A45U, the yeast fitness was 0.877.
On to C5A A40C A69U, for which the yeast fitness is 0.539.
For C5A A40U G41C the value was 0.614.
The value for C5A G9C A21U was no more than 0.5.
For the variant C5A C11G, the yeast fitness was found to be 0.657.
The value for C5A C11U was 0.856; that for C5A C27U G39C C49U C55U was no more than 0.5; that for C5A G17A was 0.851.
In the case of C5A G17C, the yeast fitness worked out at 0.652.
In the case of C5A C55U, the yeast fitness came to 0.707.
Consider C5A C55A, for which the yeast fitness is 0.655.
For C5A C31G G56C G58C G63A the value was no more than 0.5; for C5A A21U G50A, no more than 0.5.
The value for C5A G23A C24U U47A was no more than 0.5.
As to C5A C33G A42C, the yeast fitness is no more than 0.5.
Turning to C5A C22A C24A U26C, the yeast fitness is no more than 0.5.
For C5A G39C C46G the value was 0.547.
On to C5A G17C G44A C61U, for which the yeast fitness was no more than 0.5.
As for C5A G17A C49G, the yeast fitness was found to be 0.532.
For C5A G25A C33A A40U A69U, the yeast fitness is no more than 0.5.
The value for C5A C30U U59C C62A was no more than 0.5; that for C5A G18A C30U G48C G68C was 0.54.
The value for C5A C31G A42G was no more than 0.5; that for C5A A21U U32A G50A C60G was no more than 0.5; that for C5A C24U C46A was 0.519.
For C5A A65U the value was 0.723.
As to C5A C11G A21U U28C, the yeast fitness was no more than 0.5.
For C5A G9C A42C C49G G68A the value was no more than 0.5.
The value for C5A A21U A65G was 0.636; that for C5A G18A C30U G48C was no more than 0.5.
Regarding C5A C33U C62A, the yeast fitness worked out at 0.542.
As for C5A G17C C49U A57C, the yeast fitness is no more than 0.5.
For C5A G41A A57U the value was no more than 0.5.
Consider C5A A21U C55A C66U, for which the yeast fitness is no more than 0.5.
Regarding C5A C24U G25C C30G G50C G56A A65U, the yeast fitness was no more than 0.5.
On to C5A G12C C34U A37G, for which the yeast fitness came out at 0.562.
With C5A A21U C24U C27G C55U, the yeast fitness was no more than 0.5.
The value for C5A C24U G67U A69C was 0.517.
On to C5A C22A, for which the yeast fitness is 0.831.
The value for C5A C29A A45U C62G C66G was no more than 0.5; that for C5A C34U A36C A40C C55A C66U was no more than 0.5; that for C5A C11G A45C C66G G68C was no more than 0.5.
Take C5A G12A U35G A69C: the yeast fitness is no more than 0.5.
Take C5A G18A G25A C31U: the yeast fitness is no more than 0.5.
C5A A42U G58A: the yeast fitness was 0.614.
For C5A A40U G67A, the yeast fitness was determined as 0.659.
Turning to C5A C31U G68A, the yeast fitness came out at 0.639.
With C5A A40G C49U, the yeast fitness is 0.548.
The value for C5A C29G G41A A43U was 0.659.
Take C5A C34U A36C A40C: the yeast fitness was no more than 0.5.
For C5A C22U C27G C30G A57U the value was no more than 0.5; for C5A C22G C49U A57C, 0.779.
For the variant C5A G6C A37G G52A C55G, the yeast fitness is no more than 0.5.

Source of the values: the RNAGym collection of RNA variant scans (doi:10.1126/science.aae0568).
